Compound activity: PubChem, Sanford-Burnham Center for Chemical Genomics
SENP7 inh: SENP7 protease inhibition. inhibition, % at 5 µM. recombinant SENP7, Z-RLRGG-aminoluciferin luminescence, 40 min. 330,000 compounds, 1.5% hits;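 active means inhibition above about 50% at the single test dose, limit read from the data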
SENP1 FRET inh: SENP1 (human) catalytic domain inhibition; inhibition, % at 10 µM; Q9P0U3; recombinant SENP1 catalytic domain, CyPet-SUMO1-YPet FRET cleavage; 360,000 compounds, 0.21% hits;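 active means inhibition at least 30% at 10 µM, raw YFP signal under a set limit, fluorescence ratio 0.5 to 1.5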
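Test system: hSENP1 catalytic domain, recombinant; Amount: 20 pM final SENP1 enzyme; Medium: Tris pH 8 buffer plus EDTA, NaCl, BME, BSA, NP40, catalase; Schedule: 50 min enzyme reaction, room temperature, light-protected; Technique: FRET fluorescence in CFP and YFP emission channels; Controls: no-enzyme wells low, DMSO-plus-enzyme wells high control.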
SENP6 block: SENP6 protease inhibition | Recombinant SENP6 catalytic domain, aminoluciferin luminescence | 330,000 compounds, 1.8% hits | Q9GZR1 | inhibition, % at 10 µM;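 active means inhibition above about 50% at the single tested dose, limit read from the data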
Target sequence (Q9GZR1 628-1112 limits assumed): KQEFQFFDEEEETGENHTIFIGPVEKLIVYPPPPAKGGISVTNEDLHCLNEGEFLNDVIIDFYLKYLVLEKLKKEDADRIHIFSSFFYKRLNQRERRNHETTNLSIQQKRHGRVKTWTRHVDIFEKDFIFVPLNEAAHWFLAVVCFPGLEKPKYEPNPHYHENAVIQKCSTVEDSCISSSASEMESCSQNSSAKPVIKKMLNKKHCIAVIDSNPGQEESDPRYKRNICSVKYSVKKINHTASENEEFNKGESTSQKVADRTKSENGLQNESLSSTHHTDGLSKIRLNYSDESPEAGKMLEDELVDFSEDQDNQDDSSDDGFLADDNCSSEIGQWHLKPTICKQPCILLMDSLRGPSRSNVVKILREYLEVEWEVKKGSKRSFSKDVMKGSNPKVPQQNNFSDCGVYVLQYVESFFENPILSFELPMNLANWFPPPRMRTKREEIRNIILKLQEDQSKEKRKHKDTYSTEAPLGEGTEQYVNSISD
SENP8 block-1: blocks human SENP8 cleavage of Nedd8 substrate; Q96LD8; recombinant SENP8, Nedd8 substrate fluorescence; inhibition, % at 20 µM; 360,000 compounds, 0.64% hits; AID 602440; in the data active means inhibition mostly above about 40%, no sharp cut-off; inactive means mostly below about 27%
SENP8 block-2: blocks the human protease SENP8 | Q96LD8 | purified SENP8, Z-RLRGG-aminoluciferin cleavage, luminescence | inhibition, % at 10 µM | 330,000 compounds, 1.2% hits; in the data active means inhibition above about 50%
SENP8 confirm: human SENP8 inhibition, confirmed | shares compounds with SENP7 inh | Recombinant SENP8, Z-RLRGG-aminoluciferin luminescence, 60 min | inhibition, % at 12.5 µM | 6,200 compounds, 40% hits | AID 488912;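 active means mean inhibition across replicates above about 50%, limit read from the data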
SENP6 conf: human SENP6 inhibition, confirmed | shares compounds with SENP7 inh | recombinant SENP6, Z-RLRGG-aminoluciferin luminescence | inhibition, % at 12.5 µM | 6,200 compounds, 58% hits
SENP7 conf: human SENP7 inhibition, confirmed; shares compounds with SENP7 inh; recombinant SENP7, Z-RLRGG-aminoluciferin luminescence, 40 min; inhibition, % at 12.5 µM; 6,200 compounds, 69% hits
Casp3 select: selectivity test for SENP inhibitors: human caspase-3 inhibition; shares compounds with SENP7 inh; purified caspase-3, Z-DEVD-aminoluciferin luminescence, 60 min; inhibition, % at 12.5 µM; 6,200 compounds, 60% hits; AID 488918;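 active means mean inhibition above about 50%, limit read from the data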
Luc interf: luminescence interference (SENP counter-screen) | shares compounds with SENP7 inh | Pre-incubated SENP8/Z-RLRGG-aminoluciferin, luciferase luminescence interference | inhibition, % at 12.5 µM | 6,200 compounds, 39% hits | AID 488919;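 active means mean inhibition above about 50% when retested at one dose, limit read from the data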
Large screens that a line does not name were inactive (follow-up assays come after a bar, where shown). An excerpt weighted towards active compounds, which were near 2.5% of everything screened.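 How the source made its calls, unless noted: active means mean inhibition above about 50% in the one-dose retest (limit read from the data); inactive means the rest.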

Cc1ccsc1/C=C1\CCC(C2CCCC2)C1=O (stereo unspecified)	SENP7 inh 83.2, SENP6 block 96.8, SENP8 block-2 85.1 | SENP8 confirm 76.4 | SENP6 conf 80.9 | SENP7 conf 92.2 | Casp3 select 79.7 | Luc interf 69.6
CC(=O)c1c(C)c(C)c2n1CCn1c(C)ccc1-2	none
O=C(O)c1cccc(-c2nc3ccccc3[nH]2)c1	SENP7 inh 99.4, SENP6 block 93.9, SENP8 block-2 94.4 | SENP8 confirm 95.9 | SENP6 conf 96.8 | SENP7 conf 100.5 | Casp3 select 89.1 | Luc interf 95.7
Cc1ccc2nc(N3C(=O)CNC3=S)sc2c1	SENP7 inh 89.0, SENP6 block 94.2, SENP8 block-2 91.3 | SENP8 confirm inactive | SENP6 conf 92.5 | SENP7 conf 100.3 | Casp3 select 94.6 | Luc interf inactive
CC(C)(C)Nc1c(C2CCNCC2)nc2c(OCc3ccccc3)cccn12	none (no result: SENP7 inh, SENP6 block, SENP8 block-2)
Cc1cc2ncc(-c3cccc(Cl)c3)cn2n1	none
CCN(CC)c1ccc(/C=N/N2C(=O)c3ccccc3C2=O)c(O)c1	none
COc1ccc2nc(N3C(=O)CNC3=S)sc2c1	none
O=C1CCC(c2ccc3ccccc3c2)O1 (stereo unspecified)	none (no result: SENP7 inh, SENP6 block, SENP8 block-2)
CCCSc1cc(NCCOC(=O)CCC)c([N+](=O)[O-])c2nonc12	none
COc1ccccc1C(=O)Nc1ccc2c(c1)CCCN2C(=O)c1ccccc1	SENP7 inh 84, SENP6 block 90, SENP8 block-2 84 | SENP8 confirm 85 | SENP6 conf 82 | SENP7 conf 95 | Casp3 select 85 | Luc interf 76
Cc1ccc(C)c(NC(=S)c2nc3ccccc3s2)c1	none
O=C(O)c1cccc(N2C(=O)c3ccc(Oc4ccc(Cl)cc4)cc3C2=O)c1	none
Cc1ccc(/C=N/c2sc3c(c2C#N)CCCCC3)o1	SENP6 block 97, SENP8 block-2 87 | SENP8 confirm 94 | SENP6 conf 95 | SENP7 conf 100 | Casp3 select 69 | Luc interf 77
N/C(=N\OC(=O)COc1ccc(Br)cc1Cl)c1ccccn1	SENP7 inh 97.0, SENP6 block 95.8, SENP8 block-2 85.9 | SENP8 confirm 89.4 | SENP6 conf 87.4 | SENP7 conf 96.6 | Casp3 select 81.5 | Luc interf 88.6
Cc1ccccc1NCC(=O)N/N=C/c1c(C)c(C(=O)c2ccc(Cl)cc2)n2ccccc12	none
Cn1c(=NC(=O)c2ccco2)sc2ccccc21	SENP7 inh 52, SENP6 block 67 | SENP8 confirm 54 | SENP6 conf 56 | SENP7 conf 84 | Casp3 select 79 | Luc interf inactive
Cn1nc([N+](=O)[O-])nc1N1CCOCC1	SENP8 block-2 60.9 | SENP8 confirm inactive | SENP6 conf inactive | SENP7 conf inactive | Casp3 select inactive | Luc interf inactive
Cc1ccc(C)c(S(=O)(=O)N2CCCOC2CNC(=O)C(=O)NCc2ccccn2)c1 (stereo unspecified)	none
CC(/C=N/N1CCN(c2ccccc2)CC1)=C\c1ccccc1	SENP7 inh 75.5 | SENP8 confirm inactive | SENP6 conf inactive | SENP7 conf inactive | Casp3 select inactive | Luc interf inactive
O=C(Cn1nc2ccccc2n1)N/N=C/c1cc(Cl)cc([N+](=O)[O-])c1O	none (no result: SENP7 inh, SENP6 block, SENP8 block-2)
CCN(CC(=O)Nc1ccc2c(c1)OCCO2)S(=O)(=O)c1ccc(F)cc1	none
COc1ccc(N=Cc2sc3ccccc3c2Cl)cc1	SENP7 inh 58 | SENP8 confirm inactive | SENP6 conf inactive | SENP7 conf inactive | Casp3 select inactive | Luc interf inactive
COc1ccc(-c2cc3c(=O)n(CC(=O)NCCN4CCCC4)nc(C)n3n2)cc1	none
Fc1ccc(CSc2nc3ncccc3[nH]2)cc1	none
C=CCNc1nc(C(=O)OC(C)C(=O)c2ccc(C)cc2)cs1 (stereo unspecified)	none
O=C(Nc1cccnc1)c1cc(-c2cccs2)on1	SENP7 inh 84, SENP6 block 74, SENP8 block-2 51 | SENP8 confirm inactive | SENP6 conf inactive | SENP7 conf 80 | Casp3 select 79 | Luc interf inactive
COC(=O)c1ccc(CC(=O)c2nc3ccccc3s2)cc1	SENP6 block 91.5, SENP8 block-2 78.6 | SENP8 confirm inactive | SENP6 conf inactive | SENP7 conf inactive | Casp3 select inactive | Luc interf inactive
Cc1ccc(C)c(CSC2=NN3CCCC(=O)N=C3S2)c1	none
Cn1cccc1C(=O)Nc1nc(-c2ccccn2)cs1	SENP7 inh 62.0, SENP6 block 74.1 | SENP8 confirm 76.0 | SENP6 conf 76.1 | SENP7 conf 92.6 | Casp3 select 84.3 | Luc interf 77.8
Cc1csc(NC(=O)c2cccn2C)n1	SENP7 inh 91.0, SENP6 block 82.5, SENP8 block-2 75.9 | SENP8 confirm 76.2 | SENP6 conf 75.3 | SENP7 conf 95.8 | Casp3 select 93.4 | Luc interf 83.7
O=C(Nc1nc2ccccc2[nH]1)c1ccccc1	SENP7 inh 93, SENP6 block 96, SENP8 block-2 90 | SENP8 confirm 82 | SENP6 conf 91 | SENP7 conf 100 | Casp3 select 96 | Luc interf inactive
COc1ccc(N=Nc2cc(C)ccc2O)cc1	SENP7 inh 98.7, SENP8 block-2 95.7 | SENP8 confirm 84.5 | SENP6 conf 97.4 | SENP7 conf 102.1 | Casp3 select 91.9 | Luc interf 92.4
COc1cc2c(C(=O)N3CCN(c4cccc(Cl)c4)CC3)cn(CC(C)C)c(=O)c2cc1OC	none
Cc1[nH]n(C(N)=S)c(=O)c1N=Nc1ccc(S(=O)(=O)N2CCCC2)cc1	none
Cc1ccc(NC(=O)CN2C(=O)S/C(=C/c3ccc(-c4cccc(C(=O)O)c4)o3)C2=O)cc1	none (no result: SENP7 inh, SENP6 block, SENP8 block-2)
Cc1ccc(OCC(=O)NC(=S)Nc2ccc(Br)cn2)cc1C	none
O=C1N/C(=N\c2ccccn2)SC1Cc1ccccc1Cl (stereo unspecified)	none
Cc1ccc(C)c(N2CCN(C(=O)CNS(=O)(=O)c3cccs3)CC2)c1	none
CN(C)c1ccc(C=c2c3ccccc3n3c2c2ccccc2[n+]3C)cc1	none (no result: SENP7 inh, SENP6 block, SENP8 block-2)
